The target of series [1] is Streptavidin (Streptomyces avidinii) (UniProt P22629). The experiment in a line: Binding affinity to Streptomyces avidinii streptavidin at 1 mM after 2 hrs by HABA dye-based UV-vis spectroscopic analysis.
The nature of series [2]: Cytotoxicity against human NIH-H460 cells assessed as cell viability at 50 nM after 48 hrs by MTT assay relative to control.
For series [3], the species on record is Homo sapiens. The experiment in a line: Induction of Nur77 expression in human NIH-H460 cells AT 20 nM after 3 hrs by Western blot analysis. The series is classed as functional, cell-based. Put shortly: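 NIH-H460 cancer cells were exposed to probes at 20 nM for 3 h. Nur77 protein was detected by western blotting with an anti-Nur77 antibody. DMSO served as the blank, and the underivatized biotin linker hydrazides were the negative controls.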

A word on the viability: it is a read-out of living cells in per cent, often relative to untreated cells.

Activity calls are given as the source filed them. The calls are words filed in the database; no cut-off is given here.

Chain of Streptavidin (Streptomyces avidinii) (P22629 whole entry): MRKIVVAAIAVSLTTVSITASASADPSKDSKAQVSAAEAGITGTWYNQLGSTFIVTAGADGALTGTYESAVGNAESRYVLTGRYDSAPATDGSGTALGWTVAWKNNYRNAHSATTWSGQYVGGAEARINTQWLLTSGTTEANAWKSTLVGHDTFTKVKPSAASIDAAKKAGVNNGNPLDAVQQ

As to `C[C@@H]1O[C@@H](O[C@H]2CC[C@]3(/C=N/NC(=O)CCCCCNC(=O)CCCC[C@@H]4SC[C@@H]5NC(=O)N[C@@H]54)[C@H]4C[C@@H](O)[C@]5(C)[C@@H](C6=CC(=O)OC6)CC[C@]5(O)[C@@H]4CC[C@]3(O)C2)[C@H](O)[C@H](O)[C@H]1O`, the result in series [1] and in series [3] was Active. Moreover, the viability at 48 h, 0.05 µM in series [2] was above 90%.

Regarding `C[C@H]1O[C@@H](O[C@H]2CC[C@]3(/C=N/NC(=O)COCCOCCNC(=O)CCCC[C@@H]4SC[C@@H]5NC(=O)N[C@@H]54)[C@H]4C[C@@H](O)[C@]5(C)[C@@H](C6=CC(=O)OC6)CC[C@]5(O)[C@@H]4CC[C@]3(O)C2)[C@H](O)[C@H](O)[C@H]1O`, in series [2], the viability at 48 h, 0.05 µM was above 90%. Moreover, the result in series [3] was Active.

`NNC(=O)CCCCCNC(=O)CCCC[C@@H]1SC[C@@H]2NC(=O)N[C@@H]21`: in series [2], the viability at 48 h, 0.05 µM was above 90%. For `C[C@H]1O[C@@H](O[C@H]2CC[C@]3(C=O)[C@H]4C[C@@H](O)[C@]5(C)[C@@H](C6=CC(=O)OC6)CC[C@]5(O)[C@@H]4CC[C@]3(O)C2)[C@H](O)[C@H](O)[C@H]1O`, in series [3], the result was Active. For the compound `C[C@@H]1O[C@@H](O[C@H]2CC[C@]3(/C=N/NC(=O)COCCOCCNC(=O)CCCC[C@@H]4SC[C@@H]5NC(=O)N[C@@H]54)[C@H]4C[C@@H](O)[C@]5(C)[C@@H](C6=CC(=O)OC6)CC[C@]5(O)[C@@H]4CC[C@]3(O)C2)[C@H](O)[C@H](O)[C@H]1O`, in series [2], the viability at 48 h, 0.05 µM was above 90%. For the same compound, in series [3], the result was Active.

As to `C[C@@H]1O[C@@H](O[C@H]2CC[C@]3(C=O)[C@H]4C[C@@H](O)[C@]5(C)[C@@H](C6=CC(=O)OC6)CC[C@]5(O)[C@@H]4CC[C@]3(O)C2)[C@H](O)[C@H](O)[C@H]1O`, the outcome in series [3] was Active. Regarding `C[C@H]1O[C@@H](O[C@H]2CC[C@]3(/C=N/NC(=O)CNC(=O)CCCC[C@@H]4SC[C@@H]5NC(=O)N[C@@H]54)[C@H]4C[C@@H](O)[C@]5(C)[C@@H](C6=CC(=O)OC6)CC[C@]5(O)[C@@H]4CC[C@]3(O)C2)[C@H](O)[C@H](O)[C@H]1O`, in series [2], the viability at 48 h, 0.05 µM was above 90%. Further, in series [3], the result was Active. The corresponding values for `C[C@@H]1O[C@@H](O[C@H]2CC[C@]3(/C=N/NC(=O)CCCC[C@@H]4SC[C@@H]5NC(=O)N[C@@H]54)[C@H]4C[C@@H](O)[C@]5(C)[C@@H](C6=CC(=O)OC6)CC[C@]5(O)[C@@H]4CC[C@]3(O)C2)[C@H](O)[C@H](O)[C@H]1O` are above 90% and “Active”.

For `C[C@@H]1O[C@@H](O[C@H]2CC[C@]3(/C=N/NC(=O)COCCOCCOCCNC(=O)CCCC[C@@H]4SC[C@@H]5NC(=O)N[C@@H]54)[C@H]4C[C@@H](O)[C@]5(C)[C@@H](C6=CC(=O)OC6)CC[C@]5(O)[C@@H]4CC[C@]3(O)C2)[C@H](O)[C@H](O)[C@H]1O`, the viability at 48 h, 0.05 µM in series [2] is above 90%. Besides, the outcome in series [3] was Active.

Consider `C[C@H]1O[C@@H](O[C@H]2CC[C@]3(/C=N/NC(=O)CCCNC(=O)CCCC[C@@H]4SC[C@@H]5NC(=O)N[C@@H]54)[C@H]4C[C@@H](O)[C@]5(C)[C@@H](C6=CC(=O)OC6)CC[C@]5(O)[C@@H]4CC[C@]3(O)C2)[C@H](O)[C@H](O)[C@H]1O`, for which, in series [2], the viability at 48 h, 0.05 µM was above 90%. In series [3], the result was Active. Take `C[C@H]1O[C@@H](O[C@H]2CC[C@]3(/C=N/NC(=O)CCCCCCCNC(=O)CCCC[C@@H]4SC[C@@H]5NC(=O)N[C@@H]54)[C@H]4C[C@@H](O)[C@]5(C)[C@@H](C6=CC(=O)OC6)CC[C@]5(O)[C@@H]4CC[C@]3(O)C2)[C@H](O)[C@H](O)[C@H]1O`: the outcome in series [1] and in series [3] was Active. The viability at 48 h, 0.05 µM in series [2] was above 90%.

With `C[C@@H]1O[C@@H](O[C@H]2CC[C@]3(/C=N/NC(=O)CCCNC(=O)CCCC[C@@H]4SC[C@@H]5NC(=O)N[C@@H]54)[C@H]4C[C@@H](O)[C@]5(C)[C@@H](C6=CC(=O)OC6)CC[C@]5(O)[C@@H]4CC[C@]3(O)C2)[C@H](O)[C@H](O)[C@H]1O`, the viability at 48 h, 0.05 µM in series [2] is above 90%. Besides, the outcome in series [3] was Active. For `C[C@H]1O[C@@H](O[C@H]2CC[C@]3(/C=N/NC(=O)COCCOCCOCCNC(=O)CCCC[C@@H]4SC[C@@H]5NC(=O)N[C@@H]54)[C@H]4C[C@@H](O)[C@]5(C)[C@@H](C6=CC(=O)OC6)CC[C@]5(O)[C@@H]4CC[C@]3(O)C2)[C@H](O)[C@H](O)[C@H]1O` the same measures were above 90% and “Active”. The corresponding values for `C[C@@H]1O[C@@H](O[C@H]2CC[C@]3(/C=N/NC(=O)CCCCCCCNC(=O)CCCC[C@@H]4SC[C@@H]5NC(=O)N[C@@H]54)[C@H]4C[C@@H](O)[C@]5(C)[C@@H](C6=CC(=O)OC6)CC[C@]5(O)[C@@H]4CC[C@]3(O)C2)[C@H](O)[C@H](O)[C@H]1O` are above 90% and “Active”. As to `C[C@H]1O[C@@H](O[C@H]2CC[C@]3(/C=N/NC(=O)CCCCCNC(=O)CCCC[C@@H]4SC[C@@H]5NC(=O)N[C@@H]54)[C@H]4C[C@@H](O)[C@]5(C)[C@@H](C6=CC(=O)OC6)CC[C@]5(O)[C@@H]4CC[C@]3(O)C2)[C@H](O)[C@H](O)[C@H]1O`, in series [2], the viability at 48 h, 0.05 µM is above 90%. In series [3], the outcome was Active. Turning to `C[C@@H]1O[C@@H](O[C@H]2CC[C@]3(/C=N/NC(=O)CNC(=O)CCCC[C@@H]4SC[C@@H]5NC(=O)N[C@@H]54)[C@H]4C[C@@H](O)[C@]5(C)[C@@H](C6=CC(=O)OC6)CC[C@]5(O)[C@@H]4CC[C@]3(O)C2)[C@H](O)[C@H](O)[C@H]1O`, the viability at 48 h, 0.05 µM in series [2] is above 90%. Besides, the result in series [3] was Active. Take `NNC(=O)COCCOCCNC(=O)CCCC[C@@H]1SC[C@@H]2NC(=O)N[C@@H]21`: the viability at 48 h, 0.05 µM in series [2] was above 90%. Consider `C[C@H]1O[C@@H](O[C@H]2CC[C@]3(/C=N/NC(=O)CCCC[C@@H]4SC[C@@H]5NC(=O)N[C@@H]54)[C@H]4C[C@@H](O)[C@]5(C)[C@@H](C6=CC(=O)OC6)CC[C@]5(O)[C@@H]4CC[C@]3(O)C2)[C@H](O)[C@H](O)[C@H]1O`, for which the viability at 48 h, 0.05 µM in series [2] was above 90%. On to `C[C@H]1O[C@@H](O[C@H]2CC[C@]3(/C=N/NC(=O)COCCNC(=O)CCCC[C@@H]4SC[C@@H]5NC(=O)N[C@@H]54)[C@H]4C[C@@H](O)[C@]5(C)[C@@H](C6=CC(=O)OC6)CC[C@]5(O)[C@@H]4CC[C@]3(O)C2)[C@H](O)[C@H](O)[C@H]1O`, for which the viability at 48 h, 0.05 µM in series [2] is above 90%. Further, in series [3], the outcome was Active.

`C[C@@H]1O[C@@H](O[C@H]2CC[C@]3(/C=N/NC(=O)COCCNC(=O)CCCC[C@@H]4SC[C@@H]5NC(=O)N[C@@H]54)[C@H]4C[C@@H](O)[C@]5(C)[C@@H](C6=CC(=O)OC6)CC[C@]5(O)[C@@H]4CC[C@]3(O)C2)[C@H](O)[C@H](O)[C@H]1O`: the viability at 48 h, 0.05 µM in series [2] was above 90%.

Values taken from ChEMBL document CHEMBL4422650, “Design and synthesis of biotinylated cardiac glycosides for probing Nur77 protein inducting pathway” (Bioorg Med Chem Lett, 2019).
